# Measurements reported in ChEMBL document CHEMBL1671655, “Anidulafungin is fungicidal and exerts a variety of postantifungal effects against Candida albicans, C. glabrata, C. parapsilosis, and C. krusei isolates” (2009).
# Calls of active or inactive are those of the source. No cut-off for these calls is given here. Starred links: 1 amine or outer side, 2 acyl side, 3 side chain; linkers in the order of their positions; H or OH if unused. Positions of bridges follow the written chain, without caps; N, C: chain ends. Non-standard residues stand in square brackets, D forms with d. Residues, ends and D or L forms follow the SMILES beside them. *: point of attachment. pTerphenylCO(4''-OnC5H11) = CCCCCOc1ccc(-c2ccc(-c3ccc(C(=O)*)cc3)cc2)cc1; Orn(4R-OH,5R-OH) = O=C([C@H](C[C@@H](O)[C@@H](O)N[*:3])N[*:1])[*:2]; hTyr(3S-OH,4S-OH) = N[C@H](C(=O)O)[C@H](O)[C@@H](O)c1ccc(O)cc1; Pro(3S-OH,4S-Me) = C[C@H]1CN[C@H](C(=O)O)[C@H]1O; Hyp = O=C(O)[C@@H]1C[C@@H](O)CN1
# Tests used:
# Candida parapsilosis [1] = test: Fungicidal activity against Candida parapsilosis isolate A assessed as log reduction in bacterial count at 4 times MIC after 48 hrs by time-kill analysis; type: functional; details: Lodderomyces parapsilosis
# How it was run: (§1)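 Isolates subcultured twice on SDA, then suspended to 0.5 McFarland and diluted into RPMI 1640 (MOPS, pH 7.0) with or without anidulafungin, giving about 1 x 10^5 to 5 x 10^5 CFU/ml. Tubes were shaken at 35°C. Samples were taken at 0, 2, 4, 8, 12, 24 and 48 h, serially diluted 10-fold, plated on SDA, and CFU counted after 48 h at 35°C. Each isolate was run twice; mean values.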
# Candida parapsilosis [2] = test: Fungicidal activity against Candida parapsilosis isolate S assessed as log reduction in bacterial count at 16 times MIC after 48 hrs by time-kill analysis; type: functional; details: Lodderomyces parapsilosis; how it was run: as §1
# Nakaseomyces glabratus [3] = test: Fungicidal activity against Candida glabrata isolate 1 assessed as log reduction in bacterial count at MIC after 48 hrs by time-kill analysis; type: functional; details: isolate 1, 48 h
# How it was run: (§2)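 Isolates subcultured twice on SDA, suspended to 0.5 McFarland, giving ~1 x 10^5 to 5 x 10^5 CFU/ml in MOPS-buffered RPMI 1640 (pH 7.0) with or without drug at multiples of MIC (MIC by CLSI M27-A3). Tubes shaken at 35°C with continuous drug. Sampled at 0–48 h, diluted 10-fold and plated on SDA; CFU counted after 48 h at 35°C. Run twice per isolate; means.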
# Nakaseomyces glabratus [4] = test: Fungicidal activity against Candida glabrata isolate 2 assessed as log reduction in bacterial count at 4 times MIC after 48 hrs by time-kill analysis; type: functional; details: isolate 2, 48 h; how it was run: as §2
# Pichia kudriavzevii [5] = test: Fungicidal activity against Candida krusei isolate ATCC 6258 assessed as log reduction in bacterial count at MIC after 48 hrs by time-kill analysis; type: functional; details: isolate ATCC 6258, 48 h; how it was run: as §2
# Pichia kudriavzevii [6] = test: Fungicidal activity against Candida krusei isolate 1 assessed as log reduction in bacterial count at 4 times MIC after 48 hrs by time-kill analysis; type: functional; details: isolate 1, 48 h; how it was run: as §2
# Nakaseomyces glabratus [7] = test: Fungicidal activity against Candida glabrata isolate 1 assessed as log reduction in bacterial count at MIC after drug exposure for 1 hr followed by washout measured after 48 hrs in the absence of drug by PAFE study; type: functional
# How it was run: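 Starting inoculum ~1 x 10^5 to 5 x 10^5 CFU/ml in MOPS-buffered RPMI 1640 (pH 7.0) with drug at multiples of the CLSI M27-A3 MIC. After 1 h at 35°C, cells washed and centrifuged three times at 1,400 x g for 10 min, then resuspended in warm drug-free RPMI. Shaken at 35°C and plated on SDA at 0–48 h; CFU counted after 48 h. Run twice per isolate; means.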
# Candida parapsilosis [8] = test: Antifungal activity against Candida parapsilosis isolate A assessed as time period for bacterial growth inhibition at 4 times MIC after 1 hr drug exposure; type: functional
# How it was run: (§3)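 Inoculum of about 1 x 10^5 to 5 x 10^5 CFU/ml in MOPS-buffered RPMI (pH 7.0), shaken at 35°C and exposed to drug for 1 h. Cells then washed and centrifuged three times and resuspended in drug-free warm RPMI. Samples plated on SDA at 0, 2, 4, 8, 12, 24 and 48 h, with CFU counted after 48 h at 35°C. Run twice per isolate; values are means.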
# Candida albicans [9] = test: Antifungal activity against Candida albicans by NCCLS M27A broth microdilution method; type: functional
# Nakaseomyces glabratus [10] = test: Antifungal activity against Candida glabrata by NCCLS M27A broth microdilution method; type: functional
# Candida albicans [11] = test: Antifungal activity against Candida albicans ATCC 90028 by CLSI M27-A3 broth microdilution method; type: functional
# How it was run: (§4)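 CLSI M27-A3 broth microdilution in RPMI 1640 buffered to pH 7.0 with MOPS. Starting inoculum 0.5 x 10^3 to 2.5 x 10^3 cells/ml, incubated at 35°C. MIC read as the lowest concentration giving >50% growth reduction versus control. Each isolate tested on at least three occasions.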
# Nakaseomyces glabratus [12] = test: Antifungal activity against Candida glabrata isolate 3 by CLSI M27-A3 broth microdilution method; type: functional; how it was run: as §4
# Pichia kudriavzevii [13] = test: Antifungal activity against Candida krusei isolate 1 by CLSI M27-A3 broth microdilution method; type: functional; how it was run: as §4
# Nakaseomyces glabratus [14] = test: Antifungal activity against Candida glabrata isolate 1 assessed as time period for bacterial growth inhibition at 16 times MIC after 1 hr drug exposure; type: functional; how it was run: as §3
# Nakaseomyces glabratus [15] = test: Antifungal activity against Candida glabrata isolate 3 assessed as time period for bacterial growth inhibition at 16 times MIC after 1 hr drug exposure; type: functional; how it was run: as §3
# Pichia kudriavzevii [16] = test: Antifungal activity against Candida krusei isolate ATCC 6258 assessed as time period for bacterial growth inhibition at 16 times MIC after 1 hr drug exposure; type: functional; how it was run: as §3
# Nakaseomyces glabratus [17] = test: Increase in susceptibility to SDS in Candida glabrata isolate 3 assessed as cell wall damage at MIC after 1 hr relative to control; type: functional, organism-based
# How it was run: (§5)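 Cells recovered 8 h after a 1-h drug exposure were grown in YPD with 1% glucose to exponential phase and adjusted to OD599 0.1. Undiluted culture and 10-fold serial dilutions were spotted onto YPD plates containing SDS (0.01 to 0.04%), then incubated 72 h at 30°C. Growth compared with unexposed control cells; triplicate.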
# Candida albicans [18] = test: Increase in susceptibility to SDS in Candida albicans ATCC 90028 assessed as cell wall damage at 16 times MIC after 1 hr relative to control; type: functional, organism-based; how it was run: as §5
# Candida parapsilosis [19] = test: Increase in susceptibility to SDS in Candida parapsilosis isolate 1 assessed as cell wall damage at 16 times MIC after 1 hr relative to control; type: functional, organism-based; how it was run: as §5
# Candida albicans [20] = test: Increase in susceptibility to calcofluor white in Candida albicans ATCC 90028 assessed as cell wall damage at MIC after 1 hr relative to control; type: functional, organism-based
# How it was run: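 Cells recovered 8 h after a 1-h drug exposure were grown to exponential phase in YPD with 1% glucose and adjusted to OD599 0.1. Undiluted and 10-fold serially diluted cultures were spotted onto YPD plates containing calcofluor white, then incubated at 30°C for 72 h. Growth compared with no-drug control cells; triplicate.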
# Candida parapsilosis [21] = test: Increase in susceptibility to calcofluor white in Candida parapsilosis isolate A assessed as cell wall damage at MIC after 1 hr relative to control; type: functional, organism-based
# How it was run: (§6)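 Candida given a 1-h anidulafungin pulse in MOPS-buffered RPMI 1640 (pH 7.0) at 35°C, washed three times by centrifugation, and regrown drug-free. Cells collected 8 h later, grown in YPD with 1% glucose to exponential phase, and set to OD599 0.1. Undiluted culture and 10-fold dilutions (4 µl) spotted on YPD plates with calcofluor white, then 30°C for 72 h. Triplicate; compared with no-drug cells.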
# Candida parapsilosis [22] = test: Increase in susceptibility to calcofluor white in Candida parapsilosis isolate A assessed as cell wall damage at 4 times MIC after 1 hr relative to control; type: functional, organism-based; how it was run: as §6
# Nakaseomyces glabratus [23] = test: Inhibition of Candida glabrata isolate 1 adherence to human buccal epithelial cells at 4 times MIC after 1 hr by adherence assay relative to control; type: functional, Epithelial cell
# How it was run: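 Candida collected 8 h after a 1-h 4x MIC pulse and washout were grown on SDA for 24 h at 35°C. Buccal epithelial cells were pooled from three donors and washed in PBS. Cells (1 x 10^5/ml) were mixed 1:1 by volume with Candida (1 x 10^6/ml) and shaken 1 h at 37°C. Mixtures were filtered, washed, and Gram-stained, and Candida were counted per 100 epithelial cells. Run in duplicate on ≥2 occasions; Student's t test against unexposed controls.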
smiles,measurement,setting,value
"CCCCCOc1ccc(-c2ccc(-c3ccc(C(=O)N[C@H]4C[C@@H](O)[C@@H](O)NC(=O)[C@@H]5[C@@H](O)[C@@H](C)CN5C(=O)[C@H]([C@@H](C)O)NC(=O)[C@H]([C@H](O)[C@@H](O)c5ccc(O)cc5)NC(=O)[C@@H]5C[C@@H](O)CN5C(=O)[C@H]([C@@H](C)O)NC4=O)cc3)cc2)cc1 [ANIDULAFUNGIN] ({pTerphenylCO(4''-OnC5H11)}-[Orn(4R-OH,5R-OH)]T[Hyp][hTyr(3S-OH,4S-OH)]T[Pro(3S-OH,4S-Me)]; lactam 1-C)",log reduction,Candida parapsilosis [1],3.19 log CFU/ml
same,log reduction,Candida parapsilosis [2],3.11 log CFU/ml
same,log reduction,Nakaseomyces glabratus [3],1.8 log CFU/ml
same,log reduction,Nakaseomyces glabratus [4],1.87 log CFU/ml
same,log reduction,Pichia kudriavzevii [5],2.21 log CFU/ml
same,log reduction,Pichia kudriavzevii [6],2.29 log CFU/ml
same,log reduction,Nakaseomyces glabratus [7],0.89
same,Time,Candida parapsilosis [8],8 h
same,MIC90,Candida albicans [9],0.06 µg/mL
same,MIC90,Nakaseomyces glabratus [10],0.06 µg/mL
same,MIC,Candida albicans [11],0.03 µg/mL
same,MIC,Nakaseomyces glabratus [12],0.03 µg/mL
same,MIC,Pichia kudriavzevii [13],0.03 µg/mL
same,Time,Nakaseomyces glabratus [14],8 h
same,Time,Nakaseomyces glabratus [15],8 h
same,Time,Pichia kudriavzevii [16],8 h
same,Activity,Nakaseomyces glabratus [17],Active
same,Activity,Candida albicans [18],Active
same,Activity,Candida parapsilosis [19],Active
same,Activity,Candida albicans [20],Active
same,Activity,Candida parapsilosis [21],Active
same,Activity,Candida parapsilosis [22],Active
same,inhibition (INH),Nakaseomyces glabratus [23],62%
